Calls of active or inactive are those of the source.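 The calls were made as follows, unless noted: active = viability at or under a set limit in both replicates, limit being median viability minus 3 SD (cut at about 48% in these data, passing the limit was not always enough); inconclusive = at or under the limit in just one replicate; inactive = at or above the limit in both replicates.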
Experiment: HUVEC growth inhibition – cell-based, human, primary screen (AID 575;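 active = viability at or below 30% in both replicate assays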;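 also: 100% = median of untreated cell wells with 0.1% DMSO on each plate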)
Conditions: HUVEC proliferation, CellTiter-Glo luminescence, 72 h; at 10 µM; active compounds read low
In short: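 Test system – primary HUVEC, no more than 12 passages · Dosing – one dose, 10 µM final, 0.1% DMSO · Times – 72 h treatment at 37 °C · Measured by – ATP-based CellTiter-Glo luminescent read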

Row | Structure (SMILES) | viability
1 | Cc1oc2cc3c(C(=O)OCCN(C)C)c(C)oc3cc2c1C(=O)OCCN(C)C | 72.2% (inactive)
2 | CCOc1cc(C2Nc3ccccc3C(=O)N2c2ccccc2OC)ccc1O (stereo unspecified) | 105% (inactive)
3 | O=C(c1cccc2c1C(=O)N(Cc1cccnc1)C2)N1CCN(c2ccccc2)CC1 | 97.3% (inactive)
4 | O=C(CSc1oc(-c2ccco2)nc1S(=O)(=O)c1ccccc1)NCC1CCCO1 (stereo unspecified) | 99.7% (inactive)
5 | Nc1cc(=O)[nH]c(SCC(=O)Nc2ccc(Br)cc2)n1 | 101% (inactive)
6 | CC1(C)S[C@@H]2[C@H](NC(=O)[C@H](N)c3ccccc3)C(=O)N2[C@H]1C(=O)O | 93.8% (inactive)
7 | CC(=O)Nc1nc(C)c(-c2csc(Nc3ccc(O)cc3)n2)s1 | 19.7% (active)
8 | O=C(CCn1c(=O)oc2ccccc21)N1CCCCCC1 | 99% (inactive)
9 | O=C(O)CCN(CCC(=O)O)c1nnc(SCc2ccccc2)s1 | 107% (inactive)
10 | CC(=O)OCC(=O)[C@@]12OC(C)(C)O[C@@H]1C[C@H]1[C@@H]3C[C@H](F)C4=CC(=O)C=C[C@]4(C)[C@@]3(F)[C@@H](O)C[C@@]12C | 62.1% (inactive)
11 | COC(=O)CCC(=O)CN | 92.9% (inactive)
12 | C=CCN=C1SCC(=O)N1S(=O)(=O)c1ccc(C)cc1 | 89.1% (inactive)
13 | O=C1c2ccccc2C(=O)N1CCN1CCCCC1 | 129% (inactive)
14 | CN(C)c1ccc(NC(=O)Nc2cccc(Cl)c2)cc1 | 99.9% (inactive)
15 | COC(=O)[C@H](C)NC(=O)Nc1cccc(C(F)(F)F)c1 | 97.2% (inactive)
16 | Cc1c(C=NCCOCc2ccccc2)cnn1C | 109% (inactive)
17 | COC(=O)c1cccc(Nc2cc(C)nc(-c3ccccc3O)n2)c1 | 62.3% (inactive)
18 | CCN(CC)C(=O)c1ccc(O)c(OC)c1 | 90.7% (inactive)
19 | CC(C)CN(CC(C)C)c1nc(N)c(C#N)c(CC#N)c1C#N | 114% (inactive)
20 | c1cnc(NCCNc2ncccn2)nc1 | 112% (inactive)
21 | C=CCn1c(SCC#N)nc2c(c1=O)C(C)(C)Cc1ccccc1-2 | 76.2% (inactive)
22 | COc1cc(NS(=O)(=O)c2ccc(N)cc2)ncn1 | 75% (inactive)

Experiment: H69AR cell proliferation blockers – human, duplicate replicates, primary screen (AID 580);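 also: 100% = mean luminescence of untreated wells and 0% = no signal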
Conditions: H69AR lung tumor cells viability, ATP luminescence, 72 h; at 10 µM; active compounds read low

Row | Structure (SMILES) | viability
23 | Cn1c(-c2ccccc2)cnc1SCc1nc2ccccc2c(=O)[nH]1 | 101% (inactive)
24 | COc1ccc(N2C(=O)C(Cl)=C(N3CCCC3)C2=O)cc1 | 94.7% (inactive)
25 | Cc1ccc(-n2c(N)c(C(N)=O)sc2=S)cc1 | 87.9% (inactive)
26 | O=C(Nc1ccc(N2CCOCC2)c(Cl)c1)c1ccc(Br)o1 | 20% (active)
27 | NS(=O)(=O)c1ccc(CCNC(=O)c2cccnc2)cc1 | 97.2% (inactive)
28 | C[N+](C)(C)CCOP(=O)([O-])OC[C@H](O)CO | 96% (inactive)
29 | Cn1c(=O)[nH]c(=O)c2c1nc(N1CCc3ccccc3C1)n2CCSc1nc2ccccc2s1 | 75.2% (inactive)
30 | CCOC(=O)c1ccc(COC(=O)c2cc3ccccc3oc2=O)o1 | 114% (inactive)
31 | CCc1c(C)c2ccc(OCC(=O)OC)cc2oc1=O | 94.4% (inactive)
32 | Cc1c(NC(=O)C(C)Oc2ncnc3ccccc23)c(=O)n(-c2ccccc2)n1C (stereo unspecified) | 97% (inactive)
33 | COc1nc(OC)nc(N2CCC(C(=O)NCc3cccs3)CC2)n1 | 91.9% (inactive)
34 | CCCCOc1ccccc1C1C(C(N)=O)=C(C)Nc2nnnn21 (stereo unspecified) | 93.3% (inactive)
35 | O=C(NCCCN1CCN(Cc2ccccc2)CC1)C1CCN(c2nnc(-n3cccc3)s2)CC1 | 88.7% (inactive)
36 | CCN(CC)CCCNC1CCS(=O)(=O)C1 (stereo unspecified) | 87.9% (inactive)
37 | N#CC1=C(N)N2C(=C(C#N)C13CCCCC3)SC1CCCCC12O (stereo unspecified) | 76.1% (inactive)
38 | COc1ccccc1CNC(=O)C(C)NS(=O)(=O)c1ccccc1 (stereo unspecified) | 87.1% (inactive)
39 | O=C(CSc1ccc(-c2ccccc2)nn1)N1CCOCC1 | 95.2% (inactive)
40 | Cc1oc2cc3c(C(=O)OCCN(C)C)c(C)oc3cc2c1C(=O)OCCN(C)C | 90.4% (inactive)
41 | CCOc1cc(C2Nc3ccccc3C(=O)N2c2ccccc2OC)ccc1O (stereo unspecified) | 95% (inactive)
42 | O=C(c1cccc2c1C(=O)N(Cc1cccnc1)C2)N1CCN(c2ccccc2)CC1 | 93.3% (inactive)

Row | Structure (SMILES) | viability
43 | O=C(CSc1oc(-c2ccco2)nc1S(=O)(=O)c1ccccc1)NCC1CCCO1 (stereo unspecified) | 86.5% (inactive)
44 | Nc1cc(=O)[nH]c(SCC(=O)Nc2ccc(Br)cc2)n1 | 90.5% (inactive)
45 | CC1(C)S[C@@H]2[C@H](NC(=O)[C@H](N)c3ccccc3)C(=O)N2[C@H]1C(=O)O | 107% (inactive)
46 | CC(=O)Nc1nc(C)c(-c2csc(Nc3ccc(O)cc3)n2)s1 | 13.3% (active)
47 | O=C(CCn1c(=O)oc2ccccc21)N1CCCCCC1 | 98.3% (inactive)
48 | O=C(O)CCN(CCC(=O)O)c1nnc(SCc2ccccc2)s1 | 93.6% (inactive)
49 | CC(=O)OCC(=O)[C@@]12OC(C)(C)O[C@@H]1C[C@H]1[C@@H]3C[C@H](F)C4=CC(=O)C=C[C@]4(C)[C@@]3(F)[C@@H](O)C[C@@]12C | 106% (inactive)
50 | COC(=O)CCC(=O)CN | 88.6% (inactive)
51 | C=CCN=C1SCC(=O)N1S(=O)(=O)c1ccc(C)cc1 | 113% (inactive)
52 | O=C1c2ccccc2C(=O)N1CCN1CCCCC1 | 103% (inactive)
53 | CN(C)c1ccc(NC(=O)Nc2cccc(Cl)c2)cc1 | 88.7% (inactive)
54 | COC(=O)[C@H](C)NC(=O)Nc1cccc(C(F)(F)F)c1 | 89.9% (inactive)
55 | Cc1c(C=NCCOCc2ccccc2)cnn1C | 96.2% (inactive)
56 | COC(=O)c1cccc(Nc2cc(C)nc(-c3ccccc3O)n2)c1 | 64.4% (inactive)
57 | CCN(CC)C(=O)c1ccc(O)c(OC)c1 | 101% (inactive)
58 | CC(C)CN(CC(C)C)c1nc(N)c(C#N)c(CC#N)c1C#N | 86.7% (inactive)
59 | c1cnc(NCCNc2ncccn2)nc1 | 99.8% (inactive)
60 | C=CCn1c(SCC#N)nc2c(c1=O)C(C)(C)Cc1ccccc1-2 | 78.8% (inactive)
61 | COc1cc(NS(=O)(=O)c2ccc(N)cc2)ncn1 | 92% (inactive)
